Laboratory results: ChEMBL document CHEMBL4196108, “5-Aroylindoles Act as Selective Histone Deacetylase 6 Inhibitors Ameliorating Alzheimer's Disease Phenotypes” (J Med Chem, 2018)
Activity calls are given as the source filed them. The calls are words filed in the database; no cut-off is given here.

Key:
[1] = test system: Rattus norvegicus; assay: In vivo inhibition of HDAC6 in Wistar rat brain hippocampal CA1 region assessed as downregulation of scopolamine-mediated increase in Tau phosphorylation at Ser396/Ser404 residues by immunohistochemical analysis; type: functional, organism-based
Procedure, shortened: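 Male Wistar rats, 7 weeks old, dosed orally at 25 mg/kg in 1% carboxymethyl cellulose/0.5% Tween 80 once daily. Scopolamine 1 mg/kg i.p. 90 min before test trial (controls excluded). Morris water maze (hidden platform escape latency), elevated plus maze (started at open-arm end, time to closed arm), then CA1 phospho-tau Ser396/Ser404 immunohistochemistry.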

[2] = biological target: T1, Protein deacetylase HDAC6 (Mus musculus) (UniProt Q9Z2V5); assay: Inhibition of HDAC6 in mouse Neuro-2a cells transfected with pCAX FLAG APP and pRK5-EGFP-Tau P301L plasmids assessed as increase in HSP90 acetylation at 1 uM after 24 hrs by coimmunoprecipitation analysis; type: cell-based
T1 sequence (whole entry): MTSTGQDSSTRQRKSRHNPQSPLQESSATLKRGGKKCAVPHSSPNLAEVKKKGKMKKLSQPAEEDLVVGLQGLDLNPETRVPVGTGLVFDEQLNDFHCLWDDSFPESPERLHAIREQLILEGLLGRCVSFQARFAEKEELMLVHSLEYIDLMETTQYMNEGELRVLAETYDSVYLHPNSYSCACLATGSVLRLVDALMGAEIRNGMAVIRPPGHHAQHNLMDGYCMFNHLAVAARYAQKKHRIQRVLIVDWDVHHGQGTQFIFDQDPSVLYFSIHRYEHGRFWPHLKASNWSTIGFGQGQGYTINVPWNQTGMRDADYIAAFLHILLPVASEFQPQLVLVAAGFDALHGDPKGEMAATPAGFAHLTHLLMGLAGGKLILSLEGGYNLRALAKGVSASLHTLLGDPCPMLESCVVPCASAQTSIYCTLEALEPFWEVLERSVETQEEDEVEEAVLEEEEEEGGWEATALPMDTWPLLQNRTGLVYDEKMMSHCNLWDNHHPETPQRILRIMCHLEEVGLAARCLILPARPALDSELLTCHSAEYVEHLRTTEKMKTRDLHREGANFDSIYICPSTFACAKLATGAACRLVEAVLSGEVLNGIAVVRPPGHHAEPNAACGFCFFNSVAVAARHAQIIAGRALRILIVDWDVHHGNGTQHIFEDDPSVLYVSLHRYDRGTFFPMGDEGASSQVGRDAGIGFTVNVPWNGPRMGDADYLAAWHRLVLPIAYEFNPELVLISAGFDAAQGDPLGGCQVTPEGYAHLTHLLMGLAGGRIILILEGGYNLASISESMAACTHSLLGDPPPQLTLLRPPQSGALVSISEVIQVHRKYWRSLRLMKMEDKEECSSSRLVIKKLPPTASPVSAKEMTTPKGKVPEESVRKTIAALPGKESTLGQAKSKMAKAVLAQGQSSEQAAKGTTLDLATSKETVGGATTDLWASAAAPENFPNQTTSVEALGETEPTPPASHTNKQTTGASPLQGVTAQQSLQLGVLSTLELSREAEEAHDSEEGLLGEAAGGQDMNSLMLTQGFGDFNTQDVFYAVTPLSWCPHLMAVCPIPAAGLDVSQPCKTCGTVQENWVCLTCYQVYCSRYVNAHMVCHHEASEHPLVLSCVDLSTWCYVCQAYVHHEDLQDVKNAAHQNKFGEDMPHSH
Procedure, shortened: (§1)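 SH-SY5Y and Neuro-2a cells cotransfected 24 h with APP695/Tau P301L plasmids, treated 24 h at 1 µM (ACY-1215 reference). 30 µg lysate immunoprecipitated overnight at 4 °C with anti-HDAC6 or anti-acetyl-lysine antibodies plus protein A/G beads, run on 8% SDS-PAGE, probed for Hsp90; Hsp70 by immunoblot. Three independent experiments.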

[3] = Drug uptake in Sprague-Dawley rat brain at 50 mg/kg, po after 1 hr by HPLC-MS/MS analysis; type: ADME, organism-based; details: read-out: Drug uptake
[4] = Toxicity in Balb/c mouse assessed as survival rate at 100 mg/kg, ip qd administered for 6 days followed by 1 week recovery (reference value: 100%); type: organism-based; details: in vivo
[5] = Toxicity in Balb/c mouse assessed as survival rate at 500 mg/kg, ip qd administered for 6 days followed by 1 week recovery (reference value: 100%); type: organism-based; details: in vivo
[6] = biological target: T2, Protein deacetylase HDAC6 (Homo sapiens) (UniProt Q9UBN7); assay: Inhibition of HDAC6 binding to HSP90 in human SH-SY5Y cells transfected with pCAX FLAG APP and pRK5-EGFP-Tau P301L plasmids at 1 uM after 24 hrs by coimmunoprecipitation analysis; type: cell-based; procedure, shortened: as §1
T2 sequence (whole entry): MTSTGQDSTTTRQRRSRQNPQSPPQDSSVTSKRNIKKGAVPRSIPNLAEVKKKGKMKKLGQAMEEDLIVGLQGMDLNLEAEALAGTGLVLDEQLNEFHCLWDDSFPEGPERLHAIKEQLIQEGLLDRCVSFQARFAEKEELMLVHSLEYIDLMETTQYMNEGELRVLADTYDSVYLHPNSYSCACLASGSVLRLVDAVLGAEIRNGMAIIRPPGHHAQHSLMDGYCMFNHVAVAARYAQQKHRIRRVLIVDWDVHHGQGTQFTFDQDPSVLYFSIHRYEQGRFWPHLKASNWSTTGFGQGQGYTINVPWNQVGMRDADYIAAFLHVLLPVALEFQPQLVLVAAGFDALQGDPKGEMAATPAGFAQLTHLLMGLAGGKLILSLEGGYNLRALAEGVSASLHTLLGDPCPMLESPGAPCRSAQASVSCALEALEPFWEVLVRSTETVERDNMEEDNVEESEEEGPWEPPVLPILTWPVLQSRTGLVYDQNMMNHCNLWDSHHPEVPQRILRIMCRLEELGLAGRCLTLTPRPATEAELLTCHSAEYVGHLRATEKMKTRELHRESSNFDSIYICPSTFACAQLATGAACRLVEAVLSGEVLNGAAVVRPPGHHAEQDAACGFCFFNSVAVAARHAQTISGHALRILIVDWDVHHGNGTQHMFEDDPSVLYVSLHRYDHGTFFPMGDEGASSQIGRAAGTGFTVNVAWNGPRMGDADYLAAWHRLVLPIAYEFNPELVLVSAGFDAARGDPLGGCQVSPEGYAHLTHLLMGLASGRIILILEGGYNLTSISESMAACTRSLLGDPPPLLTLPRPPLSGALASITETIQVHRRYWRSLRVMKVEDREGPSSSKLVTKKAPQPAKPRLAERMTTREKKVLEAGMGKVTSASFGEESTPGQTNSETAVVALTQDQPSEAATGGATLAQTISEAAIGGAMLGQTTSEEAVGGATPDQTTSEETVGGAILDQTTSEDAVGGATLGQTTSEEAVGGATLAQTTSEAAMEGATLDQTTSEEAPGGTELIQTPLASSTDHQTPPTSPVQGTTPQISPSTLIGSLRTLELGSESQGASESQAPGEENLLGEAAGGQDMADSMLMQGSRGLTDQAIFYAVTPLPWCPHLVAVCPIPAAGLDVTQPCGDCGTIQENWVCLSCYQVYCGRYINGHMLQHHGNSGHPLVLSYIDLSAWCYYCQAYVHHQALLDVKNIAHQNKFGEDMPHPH

## COc1ccc(C(=O)c2ccc3c(ccn3Cc3ccc(C(=O)NO)cc3)c2)cc1
[1]
  inhibition: Active
[2]
  inhibition: Active
[3]
  concentration at 1 h: 10.4 ng/g
[4]
  survival: 100%
[5]
  survival: 100%
[6]
  inhibition: Active
